From ChEMBL document CHEMBL3779852, “Structure-based design of N-substituted 1-hydroxy-4-sulfamoyl-2-naphthoates as selective inhibitors of the Mcl-1 oncoprotein” (Eur J Med Chem, 2016)
Calls of active or inactive are those of the source. The calls are words filed in the database; no cut-off is given here.

Key:
[1] = Inhibition of Bcl-XL (unknown origin) after 3 hrs by fluorescence polarization competition assay; parameters: species or system Homo sapiens
[2] = species on record: Homo sapiens; test: Selectivity ratio of Ki for Bcl-XL (unknown origin) to Ki for His6-MBP tagged recombinant human Mcl-1 residues 172 to 327 expressed in Escherichia coli
Procedure, shortened: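 Ratio computed as Ki(Bcl-xL) divided by Ki(Mcl-1). Both Ki values come from FP competition IC50s converted with the Nikolovska-Coleska equation, averaged over at least two independent assays. Hill-equation fit gives the IC50.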

[3] = tested on: SK-MEL-5; test: Antiproliferative activity against human SK-MEL-5 cells after 48 hrs by Cell titer blue viability assay; format: functional, cell-based; settings: SK-MEL-5, 48 h
[4] = tested on: A-375; test: Antiproliferative activity against human A375 cells after 48 hrs by Cell titer blue viability assay; format: functional, cell-based; settings: A-375, 48 h
Procedure, shortened: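 A375 cells seeded at 5,000/well in DMEM with 10% HIFBS and PenStrep, cultured overnight. Compounds added at final 4.69–300 μM (two-fold series) in 1% DMSO; vehicle controls also at 1% DMSO. After 48 h exposure, Cell Titer-Blue added for 2 h, fluorescence read at 560 ex/590 em. Percent viability relative to untreated cells, corrected for cell-free background.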

[5] = target: T1, Induced myeloid leukemia cell differentiation protein Mcl-1 (Homo sapiens, UniProt Q07820); test: Inhibition of His6-MBP tagged recombinant human Mcl-1 residues 172 to 327 expressed in Escherichia coli assessed as inhibition of interaction with Bak BH3 peptide (GQVGRQLAIIGDDINR) after 3 hrs by fluorescence polarization competition assay
T1 sequence (Q07820 whole entry, the tested form may be a part): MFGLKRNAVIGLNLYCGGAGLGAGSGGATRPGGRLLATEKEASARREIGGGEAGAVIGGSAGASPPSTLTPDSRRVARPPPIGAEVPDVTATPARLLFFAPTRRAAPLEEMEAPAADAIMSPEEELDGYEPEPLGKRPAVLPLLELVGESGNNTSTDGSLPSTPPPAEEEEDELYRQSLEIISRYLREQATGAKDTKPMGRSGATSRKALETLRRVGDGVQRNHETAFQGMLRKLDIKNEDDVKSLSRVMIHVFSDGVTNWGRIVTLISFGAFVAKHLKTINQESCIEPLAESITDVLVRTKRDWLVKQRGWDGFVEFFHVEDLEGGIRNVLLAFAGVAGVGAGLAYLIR

[6] = target: T1, Induced myeloid leukemia cell differentiation protein Mcl-1; test: Binding affinity to recombinant human 15N-labeled Mcl-1 (172 to 327 residues) expressed in Escherichia coli by NMR spectroscopy
Procedure, shortened: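 Proton shifts were referenced to the H2O/HDO signal (4.658 ppm versus external TSP) at 37 °C. The protein was size-exclusion purified to >98% purity by SDS-PAGE, with concentration determined by Bradford assay.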

Row | Structure (SMILES) | Ki ([1]; read-out: Ki) [µM] | Ratio Ki [2] | other results
1 | O=C(O)c1cc(S(=O)(=O)Nc2ccc([N+](=O)[O-])cc2)c2ccccc2c1O | 23.3 | 5.2 | 
2 | O=C(O)c1cc(S(=O)(=O)Nc2ccc(Oc3ccc(Cl)cc3Cl)cc2)c2ccccc2c1O | 0.19 | 2.4 | 
3 | O=C(O)c1cc(S(=O)(=O)NCc2ccccc2)c2ccccc2c1O |  |  | Ki [1]: Not Active
4 | CC(=O)OCOC(=O)c1cc(S(=O)(=O)N(CC(C)C)c2ccc(OC(C)C)cc2)c2ccccc2c1O |  |  | IC50 [3]: 15 µM; inhibition [5]: inactive
5 | COC(=O)c1cc(S(=O)(=O)N(CC(C)C)c2ccc(OC(C)C)cc2)c2ccccc2c1O |  |  | IC50 [3]: 300 µM; inhibition [5]: inactive; IC50 [4]: 300 µM
6 | O=C(O)c1cc(S(=O)(=O)Nc2ccc(Oc3cccc(Br)c3)cc2)c2ccccc2c1O | 0.3 | 3.8 | 
7 | Cc1cc(Oc2ccc(NS(=O)(=O)c3cc(C(=O)O)c(O)c4ccccc34)cc2)cc(C)c1Cl | 0.48 | 4.1 | 
8 | Cc1ccc(Oc2ccc(NS(=O)(=O)c3cc(C(=O)O)c(O)c4ccccc34)cc2)cc1 | 0.84 | 2.5 | 
9 | O=C(O)c1cc(S(=O)(=O)Nc2ccccc2C(F)(F)F)c2ccccc2c1O | 19.3 | 4.8 | 
10 | CC(C)Oc1ccc(NS(=O)(=O)c2cc(C(=O)O)c(O)c3ccccc23)cc1 |  |  | Ki [1]: Not Active
11 | Cc1cc(Oc2ccc(N(Cc3ccccc3)S(=O)(=O)c3cc(C(=O)O)c(O)c4ccccc34)cc2)cc(C)c1Cl | 0.34 |  | IC50 [3]: 90 µM; IC50 [4]: 50 µM
12 | NS(=O)(=O)c1cc(C(=O)O)c(O)c2ccccc12 |  |  | Ki [1]: Not Active
13 | COC(=O)c1cc(S(=O)(=O)N(CC(C)C)c2ccc(Br)cc2)c2ccccc2c1OC |  |  | Ki [5]: > 500 µM
14 | O=C(O)c1cc(S(=O)(=O)NCC2CCCCC2)c2ccccc2c1O | 77.6 | 11 | 
15 | O=C(O)c1cc(S(=O)(=O)Nc2ccccc2)c2ccccc2c1O |  |  | Ki [1]: Not Active
16 | O=C(O)c1cc(S(=O)(=O)Nc2cccc3ccccc23)c2ccccc2c1O | 110 | 10 | 
17 | O=C(O)c1cc(S(=O)(=O)Nc2ccc(Oc3cccc4ccccc34)cc2)c2ccccc2c1O | 0.22 | 3.7 | 
18 | CN(C)S(=O)(=O)c1cc(C(=O)O)c(O)c2ccccc12 |  |  | Ki [1]: Not Active
19 | O=C(O)c1cc(S(=O)(=O)NCc2ccc(Cl)cc2)c2ccccc2c1O | 338 | 16 | 
20 | O=C(O)c1cc(S(=O)(=O)Nc2ccc3ccccc3c2)c2ccccc2c1O | 68.5 | 15 | 
21 | Cc1cc(C)cc(Oc2ccc(NS(=O)(=O)c3cc(C(=O)O)c(O)c4ccccc34)cc2)c1 | 0.39 | 1.4 | 
22 | COC(=O)c1cc(S(=O)(=O)N(CC(C)C)c2ccc(Br)cc2)c2ccccc2c1O |  |  | Ki [5]: > 500 µM
23 | Cc1cc(Oc2ccc(N(C3CCCC3)S(=O)(=O)c3cc(C(=O)O)c(O)c4ccccc34)cc2)cc(C)c1Cl | 0.29 | 8.8 | 

Second part, led by results:

Row | Ki ([1]; read-out: Ki) [µM] | Ratio Ki [2] | Structure (SMILES) | other results
24 | 51.4 | 19 | O=C(O)c1cc(S(=O)(=O)Nc2ccc(Br)cc2)c2ccccc2c1O | IC50 [3]: 300 µM; IC50 [4]: 300 µM
25 | 71.9 | 6 | COc1ccc(NS(=O)(=O)c2cc(C(=O)O)c(O)c3ccccc23)cc1 | 
26 | 6.08 |  | CC(C)CN(c1ccc(OC(C)C)cc1)S(=O)(=O)c1cc(C(=O)O)c(O)c2ccccc12 | Activity [6]: Active; IC50 [3]: 300 µM; IC50 [4]: 150 µM
27 | 2.31 | 5.5 | O=C(O)c1cc(S(=O)(=O)Nc2ccc(Br)cc2Br)c2ccccc2c1O | 
28 | 0.17 | 2.1 | Cc1cc(Oc2ccc(N(CC(C)C)S(=O)(=O)c3cc(C(=O)O)c(O)c4ccccc34)cc2)cc(C)c1Cl | 
